According to ChEMBL document CHEMBL1932927, “Synthesis and evaluation of platelet aggregation inhibitory activity of some 3-phenyl-pyrroloquinazolinones” (Eur J Med Chem, 2012):
Activity calls are given as the source filed them. No cut-off for these calls is given here.

Assays:
Platelet [1] = assay: Antiplatelet activity against human platelets assessed as inhibition of collagen-induced platelets aggregation at 8 uM pretreated 3 mins before compound addition by aggregometer analysis; format: functional, cell-based
Outline: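 Washed platelets in basal buffer pH 7.4 (2-4 × 10⁸ cells/mL) preincubated 3 min with compound (8 µM) or DMSO, then stimulated with collagen […] (so in the source). Aggregation rate relative to vehicle control; means of 4 experiments ± S.E.M.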

Platelet [2] = assay: Antiplatelet activity against human platelets assessed as inhibition of thrombin-induced platelets aggregation at 8 uM pretreated 3 mins before compound addition by aggregometer analysis; format: functional, cell-based
Outline: (§1)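 Platelets isolated by differential centrifugation and resuspended in Tris/Hepes basal buffer pH 7.4. Exposed to compound or DMSO vehicle for 3 min, then thrombin 40 mU/mL added. Initial aggregation rate (velocity) recorded from aggregation traces. Means of four separate determinations ± S.E.M.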

Homo sapiens [3] = organism: Homo sapiens; assay: Inhibition of protein tyrosine kinase phosphorylation in thrombin-stimulated human platelets at 2 uM treated 3 mins before thrombin challenge by SDS/PAGE analysis
Outline: (§2)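 Platelets at 300 × 10⁶ cells/mL in basal medium pretreated 3 min with 2 µM compound or DMSO, then left resting or stimulated with thrombin 40 mU/mL. Proteins run on 10% SDS/PAGE, blotted, probed with anti-phosphotyrosine PY20, detected by ECL. Actin immunoblot served as loading control. Four experiments.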

Platelet [4] = assay: Increase in thrombin-indcued cytosolic calcium level in human platelets at 2 uM treated 1 min before thrombin challenge using fluorescent probe fura 2 by fluorescence assay; format: functional, cell-based
Outline: (§3)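 Fura 2-loaded platelets in stirred thermostated cuvette; excitation 340/385 nm, emission 505 nm. Compound (2 µM) or DMSO added, thrombin 40 mU/mL given 1 min or 3 min later. Also run with 0.5 mM EGTA added 1 min before compound. Traces representative of three experiments.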

[5] = Toxicity in human platelets assessed as LDH release at 4 uM after 1 hr; format: cell-based; conditions: platelet
Outline: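 Platelets (2 × 10⁸ cells/mL) incubated 1 h at 37 °C with compound, then centrifuged 3 min at 3000 g. Supernatant LDH measured with 5 mM NADH and 50 mM pyruvate as OD decrease at 340 nm. Total LDH determined after 0.1% Triton X-100 lysis.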

Platelet [6] = assay: Decrease in thrombin-indcued cytosolic calcium level in human platelets at 2 uM treated 3 mins before thrombin challenge using fluorescent probe fura 2 by fluorescence assay; format: functional, cell-based; outline: as §3
Platelet [7] = assay: Increase in cytosolic calcium level in human platelets at 2 uM using fluorescent probe fura 2 by fluorescence assay; format: functional, cell-based
Outline: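 Cytosolic Ca²⁺ monitored with fura 2 (excitation 340/385 nm, emission 505 nm) in stirred thermostated cuvette after 2 µM compound addition alone, versus DMSO vehicle. Representative of three experiments.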

Platelet [8] = assay: Antiplatelet activity against human platelets assessed as inhibition of thrombin-induced platelets aggregation at >4 uM pretreated 3 mins before compound addition by aggregometer analysis; format: functional, cell-based
[9] = Toxicity in human platelet assessed as cell viability at 4 uM after 4 to 6 hrs by alamar blue method; format: cell-based
Outline: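 Platelet suspensions with 1 mM NaHCO3 and 0.2% BSA kept at 37 °C under 5% CO₂ with compound for 4-6 h. Viability read fluorimetrically by Alamar Blue reduction.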

[10] = (§4) Antiplatelet activity against human platelets assessed as inhibition of thrombin-induced platelets aggregation pretreated 3 mins before compound addition by aggregometer analysis; format: functional, cell-based; conditions: Platelet; outline: as §1
Platelet [11] = assay: as §4; format: functional, cell-based; outline: as §1
Platelet [12] = assay: Antiplatelet activity against human platelets assessed as inhibition of Ca2+-ionophore ionomycin-induced platelets aggregation at 2 to 8 uM pretreated 3 mins before compound addition by aggregometer analysis; format: functional, cell-based
Outline: (§5)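 Washed platelets (ACD/apyrase/prostacyclin, differential centrifugation, resuspended in Tris/Hepes basal buffer pH 7.4, 2-4 × 10⁸ cells/mL) preincubated 3 min with test agent or DMSO. Then 20 nM PMA or ionomycin added. Maximal aggregation rate after agonist taken as 100% without compound. Means of 4 experiments ± S.E.M.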

Platelet [13] = assay: Antiplatelet activity against human platelets assessed as inhibition of phorbol-ester-induced platelets aggregation at 2 to 8 uM pretreated 3 mins before compound addition by aggregometer analysis; format: functional, cell-based; outline: as §5
Homo sapiens [14] = organism: Homo sapiens; assay: Inhibition of protein tyrosine kinase phosphorylation in human platelets at 2 uM by SDS/PAGE analysis; outline: as §2

CCn1ccc2c3c(=O)[nH]c(-c4ccc(OC)cc4)nc3ccc21
inhibition (Platelet [1]): Active
inhibition (Platelet [2]): Active

O=c1c(-c2ccccc2)c[nH]c2ccc3[nH]ccc3c12
inhibition (Platelet [1]): Active
inhibition (Platelet [2]): Active

O=c1[nH]c(-c2ccccc2)nc2ccc3[nH]ccc3c12
inhibition (Homo sapiens [3]): Active
Activity (Platelet [4]): Active
Activity [5]: Non-toxic
inhibition (Platelet [1]): Active
Activity (Platelet [6]): Active
inhibition (Platelet [2]): Active
Activity (Platelet [7]): Active
inhibition (Platelet [8]): Active
Activity [9]: Toxic
IC50 [10]: 1790 nM
inhibition (Platelet [11]): Dose-dependent effect
inhibition (Platelet [12]): Active
inhibition (Platelet [13]): Active
inhibition (Homo sapiens [14]): inactive

CCn1ccc2c3c(=O)c(-c4ccccc4)c[nH]c3ccc21
inhibition (Platelet [1]): Active
inhibition (Platelet [2]): Active

CCn1ccc2c3[nH]cc(-c4ccccc4)c(=O)c3ccc21
inhibition (Platelet [1]): Active
inhibition (Platelet [2]): Active

CCn1ccc2c3c(=O)[nH]c(-c4ccccc4)nc3ccc21
inhibition (Platelet [1]): Active
inhibition (Platelet [2]): Active

O=c1c(-c2ccccc2)c[nH]c2c1ccc1[nH]ccc12
inhibition (Platelet [1]): Active
inhibition (Platelet [2]): Active

O=c1[nH]c(-c2ccccc2)nc2ccc3c(ccn3CC3CC3)c12
inhibition (Platelet [1]): Active
inhibition (Platelet [2]): Active
